Data: ChEMBL document CHEMBL4622915, “Design and synthesis of C-12 dithiocarbamate andrographolide analogues as an anticancer agent” (Bioorg Med Chem Lett, 2020)

Columns and labels:
Format in all cases: functional, cell-based
P388 = assay: Anticancer activity against mouse P388 cells assessed as reduction in cell viability measured after 48 hrs by SRB assay; details: P388, 48 h
Procedure, shortened: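 Suspension cells seeded at 10^4 cells/well and exposed 48 h to compound at 0.1–50 μM, dissolved in DMSO (less than 0.05%). Ellipticine served as positive control. Then washed, TCA-fixed, stained with 0.4% SRB in 1% acetic acid. Protein-bound dye extracted and absorbance read at 515 nm; IC50 taken.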

KB = assay: Anticancer activity against human KB cells assessed as reduction in cell viability measured after 72 hrs by SRB assay
Procedure, shortened: (§1)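 Adherent cells seeded at 10^4 cells/well and exposed 72 h to compound at 0.1–50 μM, dissolved in DMSO (less than 0.05%). Ellipticine served as positive control. Afterwards cells washed, fixed with TCA, stained with 0.4% SRB in 1% acetic acid. Bound dye extracted and OD read at 515 nm; IC50 derived.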

HT-29 = assay: Anticancer activity against human HT-29 cells assessed as reduction in cell viability measured after 72 hrs by SRB assay; details: HT-29, 72 h; procedure, shortened: as §1
MCF7 = assay: Anticancer activity against human MCF7 cells assessed as reduction in cell viability measured after 72 hrs by SRB assay; details: MCF7, 72 h; procedure, shortened: as §1
A549 = assay: Anticancer activity against human A549 cells assessed as reduction in cell viability measured after 72 hrs by SRB assay; details: A549, 72 h; procedure, shortened: as §1
[1] = Anticancer activity against rat ASK cells assessed as reduction in cell viability measured after 72 hrs by SRB assay; procedure, shortened: as §1
[2] = Anticancer activity against human KKU-M213 cells assessed as reduction in cell viability measured after 72 hrs by SRB assay; details: KKU-M213, 72 h; procedure, shortened: as §1
HuCC-A1 = assay: Anticancer activity against human HuCCa1 cells assessed as reduction in cell viability measured after 72 hrs by SRB assay; details: HuCC-A1, 72 h; procedure, shortened: as §1
[3] = Anticancer activity against human KKU055 cells assessed as reduction in cell viability measured after 72 hrs by SRB assay; procedure, shortened: as §1

| Compound | IC50 (P388) | IC50 (KB) | IC50 (HT-29) | IC50 (MCF7) | IC50 (A549) | IC50 [1] | IC50 [2] | IC50 (HuCC-A1) | IC50 [3] |
| --- | --- | --- | --- | --- | --- | --- | --- | --- | --- |
| C=C1CC[C@@H]2[C@](C)(COC(C)=O)[C@H](OC(C)=O)CC[C@@]2(C)[C@@H]1C/C=C1/C(=O)OC[C@H]1OC(C)=O | 6.64 µM | 28.1 µM | 21.6 µM | 7.95 µM | > 50 µM | 22.5 µM | 14.8 µM | 20.1 µM | 5.02 µM |
| C=C1CC[C@@H]2[C@](C)(COC(C)=O)[C@H](OC(C)=O)CC[C@@]2(C)[C@@H]1C[C@H](SC(=S)N1CCc2ccccc2C1)C1=CCOC1=O | 4.38 µM | 25 µM | 7.08 µM | 3.95 µM | 25.1 µM | 20.1 µM | 5.59 µM | 7.19 µM | 5.55 µM |
| C=C1CC[C@@H]2[C@](C)(COC(C)=O)[C@H](OC(C)=O)CC[C@@]2(C)[C@@H]1C[C@H](SC(=S)N1CCC(Cc2ccccc2)CC1)C1=CCOC1=O | 4.85 µM | 33.6 µM | 15.3 µM | 5.46 µM | 29.1 µM | 28.5 µM | 6.76 µM | 19.7 µM | 6.42 µM |
| C=C1CC[C@@H]2[C@](C)(COC(C)=O)[C@H](OC(C)=O)CC[C@@]2(C)[C@@H]1C[C@H](SC(=S)N1CCN(C(c2ccc(F)cc2)c2ccc(F)cc2)CC1)C1=CCOC1=O | 14.3 µM | 42.5 µM | > 50 µM | 24.2 µM | > 50 µM | > 50 µM | 29.2 µM | > 50 µM | 28.3 µM |
| C=C1CC[C@@H]2[C@](C)(COC(C)=O)[C@H](OC(C)=O)CC[C@@]2(C)[C@@H]1C[C@H](SC(=S)N1CCN(c2ccc(O)cc2)CC1)C1=CCOC1=O | 5.75 µM | 6 µM | 4.93 µM | 2.56 µM | 22.1 µM | 4.74 µM | 4.91 µM | 4.88 µM | 5.29 µM |
| C=C1CC[C@@H]2[C@](C)(COC(C)=O)[C@H](OC(C)=O)CC[C@@]2(C)[C@@H]1C[C@H](SC(=S)N1CCN(Cc2ccc3c(c2)OCO3)CC1)C1=CCOC1=O | 4.58 µM | 21.4 µM | 7.91 µM | 5.68 µM | 29.5 µM | 14.9 µM | 7.51 µM | 11.6 µM | 9.75 µM |
| C=C1CC[C@@H]2[C@](C)(COC(C)=O)[C@H](OC(C)=O)CC[C@@]2(C)[C@@H]1C[C@H](SC(=S)N1CCN(c2ccccc2OC)CC1)C1=CCOC1=O | 5.76 µM | 17.8 µM | 6.58 µM | 4.72 µM | 28.5 µM | 14.3 µM | 5.59 µM | 8.08 µM | 7.62 µM |
| C=C1CC[C@@H]2[C@](C)(COC(C)=O)[C@H](OC(C)=O)CC[C@@]2(C)[C@@H]1C[C@H](SC(=S)N1CCN(c2ccccc2)CC1)C1=CCOC1=O | 4.3 µM | 23.5 µM | 8.08 µM | 6.53 µM | 28.9 µM | 15.6 µM | 6.47 µM | 9.59 µM | 9.27 µM |
| C=C1CC[C@@H]2[C@](C)(COC(C)=O)[C@H](OC(C)=O)CC[C@@]2(C)[C@@H]1C[C@H](SC(=S)N1CCN(C(c2ccccc2)c2ccc(Cl)cc2)CC1)C1=CCOC1=O (stereo partly drawn) | 22.6 µM | > 50 µM | > 50 µM | 21.7 µM | > 50 µM | > 50 µM | > 50 µM | > 50 µM | 27.7 µM |
| C=C1CC[C@@H]2[C@](C)(COC(C)=O)[C@H](OC(C)=O)CC[C@@]2(C)[C@@H]1C[C@H](SC(=S)N1CCN(c2ccc(C)cc2)CC1)C1=CCOC1=O | 5.5 µM | 19.4 µM | 8.29 µM | 6.06 µM | 27.8 µM | 28 µM | 6.49 µM | 17.5 µM | 14.8 µM |
| C=C1CC[C@@H]2[C@](C)(COC(C)=O)[C@H](OC(C)=O)CC[C@@]2(C)[C@@H]1C[C@H](SC(=S)N1CCOCC1)C1=CCOC1=O | 5.74 µM | 5.96 µM | 4.14 µM | 2.93 µM | 14.8 µM | 9.25 µM | 5.16 µM | 4.79 µM | 5.24 µM |
| C=C1CC[C@@H]2[C@](C)(COC(C)=O)[C@H](OC(C)=O)CC[C@@]2(C)[C@@H]1C[C@H](SC(=S)N(Cc1ccccc1)C(C)C)C1=CCOC1=O | 4.06 µM | 24.8 µM | 6.73 µM | 3.75 µM | 22.5 µM | 20.3 µM | 5.52 µM | 8.64 µM | 5.29 µM |
